Laboratory results taken from ChEMBL document CHEMBL3272061, “Experiments of synthesis of dl-camptothecin. 4. Synthesis and antileukemic activity of dl-camptothecin analogues” (J Med Chem, 1976).
The source made the active and inactive calls. No cut-off for these calls is given here.

Columns and labels:
[1] = test system: L1210; assay: Antileukemic activity against mouse L1210 cells allografted in BDF1 mouse assessed as host survival at 13.8 umol/kg, ip qd for 5 days measured after 30 days; assay type: functional, organism-based
In short: (§1)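 BDF1 mice, 5 weeks old, were inoculated ip with 5×10^5 L1210 cells in 0.1 ml saline. Test groups were 4 male and 4 female mice; controls were 5 male and 5 female. Insoluble compounds were suspended in vehicle. Dosing was ip, either once on the day after inoculation or daily for 5 days. Read-out was increase in life span over controls. Mice alive beyond 30 days were counted as 30 days and scored as survivors.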

[2] = test system: L1210; assay: Antileukemic activity against mouse L1210 cells allografted in BDF1 mouse assessed as host survival at 278 umol/kg, ip after 30 days; assay type: functional, organism-based; in short: as §1
[3] = test system: L1210; assay: Antileukemic activity against mouse L1210 cells allografted in BDF1 mouse assessed as host survival at 5.56 umol/kg, ip qd for 5 days measured after 30 days; assay type: functional, organism-based; in short: as §1
[4] = test system: L1210; assay: Antileukemic activity against mouse L1210 cells allografted in BDF1 mouse assessed as host survival at 27.8 umol/kg, po qd for 4 days measured after 30 days; assay type: functional, organism-based
[5] = test system: L1210; assay: Antileukemic activity against mouse L1210 cells allografted in BDF1 mouse assessed as host survival at 13.8 umol/kg, sc qd for 5 days measured after 30 days; assay type: functional, organism-based
[6] = test system: L1210; assay: Antileukemic activity against mouse L1210 cells allografted in BDF1 mouse assessed as host survival at 5.56 umol/kg, po qd for 4 days measured after 30 days; assay type: functional, organism-based
[7] = test system: L1210; assay: Antileukemic activity against mouse L1210 cells allografted in BDF1 mouse assessed as host survival at 27.8 umol/kg, ip after 30 days; assay type: functional, organism-based; in short: as §1
[8] = test system: L1210; assay: Antileukemic activity against mouse L1210 cells allografted in BDF1 mouse assessed as host survival at 139 umol/kg, ip after 30 days; assay type: functional, organism-based; in short: as §1
[9] = test system: L1210; assay: Antileukemic activity against mouse L1210 cells allografted in BDF1 mouse assessed as host survival at 5.56 umol/kg, sc qd for 5 days measured after 30 days; assay type: functional, organism-based
[10] = test system: L1210; assay: Antileukemic activity against mouse L1210 cells allografted in BDF1 mouse assessed as host survival at 13.8 umol/kg, po qd for 4 days measured after 30 days; assay type: functional, organism-based
[11] = test system: L1210; assay: Antileukemic activity against mouse L1210 cells allografted in BDF1 mouse assessed as host survival at 1.11 umol/kg, sc qd for 5 days measured after 30 days; assay type: functional, organism-based
[12] = test system: L1210; assay: Antileukemic activity against mouse L1210 cells allografted in BDF1 mouse assessed as host survival at 27.8 umol/kg, sc qd for 5 days measured after 30 days; assay type: functional, organism-based
[13] = test system: L1210; assay: Antileukemic activity against mouse L1210 cells allografted in BDF1 mouse assessed as host survival at 5.74 umol/kg, ip after 30 days; assay type: functional, organism-based; in short: as §1
[14] = test system: L1210; assay: Antileukemic activity against mouse L1210 cells allografted in BDF1 mouse assessed as host survival at 1.11 umol/kg, ip qd for 5 days measured after 30 days; assay type: functional, organism-based; in short: as §1
[15] = test system: L1210; assay: Antileukemic activity against mouse L1210 cells allografted in BDF1 mouse assessed as host survival at 5.21 umol/kg, ip after 30 days; assay type: functional, organism-based; in short: as §1
[16] = test system: L1210; assay: Antileukemic activity against mouse L1210 cells allografted in BDF1 mouse assessed as increase in life span of host at 69.8 umol/kg, ip relative to control; assay type: functional
In short: (§2)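 BDF1 mice, 5 weeks old, were inoculated ip with 5×10^5 L1210 cells; test groups had 4 males and 4 females, controls 5 males and 5 females. A single ip dose was given on the day after inoculation, as a suspension in vehicle for the insoluble compounds. Read-out was increase in life span over controls, with survivors past 30 days counted as 30 days.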

[17] = test system: L1210; assay: Antileukemic activity against mouse L1210 cells allografted in BDF1 mouse assessed as host survival at 4.87 umol/kg, ip after 30 days; assay type: functional, organism-based; in short: as §1
[18] = Solubility of the compound; assay type: physicochemical
[19] = species: Mus musculus; assay: Toxicity in mouse L1210 cells allografted BDF1 mouse; assay type: organism-based
[20] = test system: L1210; assay: Antileukemic activity against mouse L1210 cells allografted in BDF1 mouse assessed as increase in life span of host at 27.9 umol/kg, ip relative to control; assay type: functional; in short: as §2
[21] = test system: L1210; assay: Antileukemic activity against mouse L1210 cells allografted in BDF1 mouse assessed as increase in life span of host at 4.87 umol/kg, ip relative to control; assay type: functional; in short: as §2
[22] = test system: L1210; assay: Antileukemic activity against mouse L1210 cells allografted in BDF1 mouse assessed as increase in life span of host at 71.8 umol/kg, ip relative to control; assay type: functional; in short: as §2
[23] = test system: L1210; assay: Antileukemic activity against mouse L1210 cells allografted in BDF1 mouse assessed as host survival at 28.7 umol/kg, ip after 30 days; assay type: functional, organism-based; in short: as §1
[24] = test system: L1210; assay: Antileukemic activity against mouse L1210 cells allografted in BDF1 mouse assessed as increase in life span of host at 5.74 umol/kg, ip relative to control; assay type: functional; in short: as §2
[25] = test system: L1210; assay: Antileukemic activity against mouse L1210 cells allografted in BDF1 mouse assessed as host survival at 26.3 umol/kg, ip after 30 days; assay type: functional, organism-based; in short: as §1
[26] = test system: L1210; assay: Antileukemic activity against mouse L1210 cells allografted in BDF1 mouse assessed as increase in life span of host at 28.7 umol/kg, ip relative to control; assay type: functional; in short: as §2
[27] = test system: L1210; assay: Antileukemic activity against mouse L1210 cells allografted in BDF1 mouse assessed as increase in life span of host at 144 umol/kg, ip relative to control; assay type: functional; in short: as §1
[28] = test system: L1210; assay: Antileukemic activity against mouse L1210 cells allografted in BDF1 mouse assessed as increase in life span of host at 26.3 umol/kg, ip relative to control; assay type: functional; in short: as §2
[29] = test system: L1210; assay: Antileukemic activity against mouse L1210 cells allografted in BDF1 mouse assessed as increase in life span of host at 287 umol/kg, ip relative to control; assay type: functional; in short: as §2
[30] = test system: L1210; assay: Antileukemic activity against mouse L1210 cells allografted in BDF1 mouse assessed as host survival at 287 umol/kg, ip after 30 days; assay type: functional, organism-based; in short: as §1
[31] = test system: L1210; assay: Antileukemic activity against mouse L1210 cells allografted in BDF1 mouse assessed as host survival at 25 umol/kg, sc qd for 5 days measured after 30 days; assay type: functional, organism-based
[32] = test system: L1210; assay: Antileukemic activity against mouse L1210 cells allografted in BDF1 mouse assessed as host survival at 5 umol/kg, sc qd for 5 days measured after 30 days; assay type: functional, organism-based
[33] = test system: L1210; assay: Antileukemic activity against mouse L1210 cells allografted in BDF1 mouse assessed as host survival at 5 umol/kg, po qd for 5 days measured after 30 days; assay type: functional, organism-based
[34] = test system: L1210; assay: Antileukemic activity against mouse L1210 cells allografted in BDF1 mouse assessed as host survival at 5 umol/kg, ip qd for 5 days measured after 30 days; assay type: functional, organism-based; in short: as §1
[35] = test system: L1210; assay: Antileukemic activity against mouse L1210 cells allografted in BDF1 mouse assessed as host survival at 12.5 umol/kg, ip qd for 5 days measured after 30 days; assay type: functional, organism-based; in short: as §1
[36] = test system: L1210; assay: Antileukemic activity against mouse L1210 cells allografted in BDF1 mouse assessed as host survival at 1 umol/kg, sc qd for 5 days measured after 30 days; assay type: functional, organism-based
[37] = test system: L1210; assay: Antileukemic activity against mouse L1210 cells allografted in BDF1 mouse assessed as host survival at 1 umol/kg, ip qd for 5 days measured after 30 days; assay type: functional, organism-based; in short: as §1
[38] = test system: L1210; assay: Antileukemic activity against mouse L1210 cells allografted in BDF1 mouse assessed as host survival at 12.5 umol/kg, po qd for 5 days measured after 30 days; assay type: functional, organism-based
[39] = test system: L1210; assay: Antileukemic activity against mouse L1210 cells allografted in BDF1 mouse assessed as host survival at 25 umol/kg, po qd for 4 days measured after 30 days; assay type: functional, organism-based

With `C=CCC1(O)C(=O)OCc2c1cc1n(c2=O)Cc2cc3ccccc3nc2-1` (racemic) the Activity [1] was “inactive”, the Activity [2] was “inactive” and the Activity [3] was “inactive”. The Activity [4] was “inactive”, the Activity [5] was “inactive” and the Activity [6] was “inactive”. For the same compound, the Activity [7] was “inactive”, the Activity [8] was “inactive” and the Activity [9] was “inactive”. The Activity [10] was “inactive”, the Activity [11] was “inactive” and the Activity [12] was “inactive”. For the same compound, the Activity [13] was “inactive”, the Activity [14] was “inactive” and the Activity [15] was “inactive”.

With `C#CCC1(O)C(=O)OCc2c1cc1n(c2=O)Cc2cc3ccccc3nc2-1` (racemic) the ILS at 69.8 µmol/kg [16] was > 149%, the Activity [17] was “inactive” and the solubility [18] was “Insoluble”. The Activity [19] was “Toxic”, the ILS at 27.9 µmol/kg [20] was > 117% and the ILS at 4.87 µmol/kg [21] was 58%.

For `CCC1(O)C(=O)OCc2c1cc1n(c2=O)Cc2cc3ccccc3nc2-1` (racemic), the ILS at 71.8 µmol/kg [22] was > 155%, the Activity [23] was “inactive” and the ILS at 5.74 µmol/kg [24] was 16%. For the same compound, the solubility [18] was “Insoluble”, the Activity [25] was “inactive” and the ILS at 28.7 µmol/kg [26] was 84%. For the same compound, the ILS at 144 µmol/kg [27] was > 60%, the ILS at 26.3 µmol/kg [28] was 6% and the ILS at 287 µmol/kg [29] was -43%. For the same compound, the Activity [30] was “inactive” and the Activity [13] was “inactive”.

With `C=CCC1(O)C(=O)OCc2c1cc1n(c2=O)Cc2cc3ccccc3nc2-1` (stereo unspecified) the Activity [31] was “inactive”, the Activity [32] was “inactive” and the Activity [33] was “inactive”. The Activity [34] was “inactive”, the Activity [35] was “inactive” and the Activity [36] was “inactive”. The Activity [37] was “inactive”, the Activity [38] was “inactive” and the Activity [39] was “inactive”.
